Experimental data reported in PubChem BioAssay AID651740 (Broad Institute, 2012).
In all, about 5,600 compounds went through this assay and about 1,200 (21%) were called active. About 3% were inconclusive and are not listed.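 Rule for the calls: active = mean inhibition above about 95%, with at least 55% of replicates also reaching it (limit read from the data); inconclusive = meets just one of the two conditions; inactive = meets neither condition.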 These entries were drawn from the full list.

Assay: Trypanosoma cruzi growth blockers in host fibroblasts – NIH3T3 host cells, beta-gal parasites, cherry-pick, set 2, confirmation (AID 651740);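 note: plate controls were neutral control median for no effect and positive control median for full effect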
Settings: T. cruzi beta-gal in NIH3T3, GalScreen luminescence, 90 h; at 2.09 µM; stronger effect = higher value
Procedure, shortened: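 Timing: host attachment 3 h, co-culture ≥90 h, lysis 60 min / Test system: NIH/3T3 host cells with beta-gal T. cruzi Tulahuen C4 / Quantity: 5,000 fibroblasts/well / Dosing: single point, 100 nL compound in DMSO pinned per well / Buffer or medium: 2% FBS DMEM with PSG / Detection: GalScreen luminescence (substrate 1:25 in Buffer B) after cell lysis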
For `C[C@@H]1CN([C@@H](C)CO)C(=O)c2cc(NC(=O)Nc3ccc4c(c3)OCO4)ccc2O[C@@H]1CN(C)Cc1ccc(Oc2ccccc2)cc1`, the inhibition was -1.56% (inactive).
In the case of `CC(C)CC#Cc1cnc2c(c1)C(=O)N([C@@H](C)CO)C[C@@H](C)[C@H](CN(C)C(=O)Cc1ccncc1)O2`, the inhibition is reported as 29.7% (inactive).
For `C[C@@H]1CCCCO[C@@H](CN(C)S(=O)(=O)c2ccc(Cl)cc2)[C@H](C)CN([C@@H](C)CO)C(=O)c2cc(NC(=O)Cc3ccccc3)ccc2O1`, the inhibition was 80.6% (inactive).
With `COc1ccccc1C#Cc1ccc([C@@H]2[C@H](CO)N3CCCCN(C(=O)C4CC4)C[C@@H]23)cc1` the inhibition was 64.4% (inactive).
In the case of `Cc1cccc(-c2ccc([C@H]3[C@@H](CO)N4CCCCN(Cc5cncnc5)C[C@H]34)cc2)c1`, the inhibition is reported as 48.1% (inactive).
For `CNC[C@H]1OCCCC[C@H](C)Oc2ccc(NC(=O)Nc3c(C)noc3C)cc2C(=O)N([C@H](C)CO)C[C@H]1C`, the inhibition was 2.68% (inactive).
For `C[C@@H]1CN([C@H](C)CO)C(=O)CCCn2nncc2CO[C@@H]1CN(C)Cc1ccc(C(=O)Nc2ccccc2N)cc1`, the inhibition was 59.4% (inactive).
In the case of `C[C@H]1CCCCO[C@@H](CN(C)S(=O)(=O)c2cccs2)[C@@H](C)CN([C@@H](C)CO)C(=O)c2cc(NS(=O)(=O)c3ccc(Cl)cc3)ccc2O1`, the inhibition is reported as 71% (inactive).
For `C[C@H]1CCCCO[C@H](CN(C)Cc2ccc(C(F)(F)F)cc2)[C@@H](C)CN([C@@H](C)CO)C(=O)c2cc(NC(=O)C3CCCCC3)ccc2O1`, the inhibition was 111% (active).
In the case of `COc1ccc(C#Cc2cnc3c(c2)C(=O)N([C@@H](C)CO)C[C@H](C)[C@@H](CN(C)C(C)=O)O3)cc1`, the inhibition is reported as -5.22% (inactive).
For `C[C@@H]1CN([C@@H](C)CO)C(=O)c2cc(NC(=O)Nc3cccc4ccccc34)ccc2O[C@H]1CN(C)Cc1ccc(Oc2ccccc2)cc1`, the inhibition was 106% (active).
With `O=C(C1CCC1)N1CCCCN2[C@H](CO)[C@H](c3ccc(-c4cccc(F)c4)cc3)[C@@H]2C1` the inhibition was 62% (inactive).
In the case of `CC(=O)N1CC[C@@H]2[C@H](CO)Nc3ccc(C#Cc4ccccc4F)cc3[C@@H]21`, the inhibition is reported as 14.9% (inactive).
In the case of `C[C@@H]1CCCCO[C@H](CN(C)C(=O)NC2CCCCC2)[C@H](C)CN([C@H](C)CO)C(=O)c2cc(NC(=O)Nc3ccc(F)cc3)ccc2O1`, the inhibition is reported as 105% (active).
With `COc1ccc(S(=O)(=O)N2CCCCN3[C@H](C2)[C@H](c2ccc(C#CCC(C)C)cc2)[C@@H]3CO)cc1` the inhibition was 109% (active).
For `CN(C)C(=O)c1ccc(-c2ccc([C@@H]3[C@H](CO)N4CCCCN(S(C)(=O)=O)C[C@@H]34)cc2)cc1`, the inhibition was 17.3% (inactive).
For `C[C@@H]1CN([C@H](C)CO)C(=O)c2cc(C#CC3CCCCC3)cnc2O[C@@H]1CN(C)C(=O)NC1CCCC1`, the inhibition was 66.9% (inactive).
For `C[C@@H]1CCCCO[C@H](CN(C)Cc2ccc(C(F)(F)F)cc2)[C@H](C)CN([C@H](C)CO)C(=O)c2cc(NC(=O)Nc3ccc(F)cc3)ccc2O1`, the inhibition was 117% (active).
In the case of `C/C=C/c1ccc([C@H]2[C@@H](CNC(C)C)N(c3nc(CC)cs3)[C@H]2CO)cc1`, the inhibition is reported as 89.5% (inactive).
In the case of `COc1ccc(S(=O)(=O)Nc2ccc3c(c2)C(=O)N([C@H](C)CO)C[C@@H](C)[C@@H](CN(C)CC2CCCCC2)OCCCC[C@@H](C)O3)cc1`, the inhibition is reported as 105% (active).
With `COc1ccc(NC(=O)N(C)C[C@@H]2OCCCC[C@@H](C)Oc3ccc(NS(=O)(=O)c4ccc(Cl)cc4)cc3C(=O)N([C@H](C)CO)C[C@H]2C)cc1` the inhibition was 44.3% (inactive).
For `Cc1ccc(S(=O)(=O)N(C)C[C@H]2OCCCC[C@H](C)Oc3ccc(NC(=O)Cc4ccccc4)cc3C(=O)N([C@@H](C)CO)C[C@@H]2C)cc1`, the inhibition was 95% (inactive).
With `CN1c2ccc(-c3ccccc3)cc2[C@H]2[C@H](CCN2C(=O)Cc2ccccn2)[C@H]1CO` the inhibition was 72.9% (inactive).
With `COc1ccc(C#Cc2ccc([C@@H]3[C@@H](CO)N4CCCCN(C(=O)c5ccncc5)C[C@@H]34)cc2)cc1` the inhibition was 30% (inactive).
In the case of `C[C@@H]1CCCCO[C@H](CN(C)S(=O)(=O)c2cccs2)[C@H](C)CN([C@H](C)CO)C(=O)c2cc(NS(=O)(=O)c3ccc(F)cc3)ccc2O1`, the inhibition is reported as 62.8% (inactive).
With `C/C=C/c1ccc([C@H]2[C@H]3CN(S(=O)(=O)c4ccccc4)CCCCN3[C@H]2CO)cc1` the inhibition was 40.8% (inactive).
In the case of `CCCN(C)C[C@@H]1Oc2cc(C#Cc3ccc(F)cc3)ccc2S(=O)(=O)N([C@H](C)CO)C[C@H]1C`, the inhibition is reported as 68.9% (inactive).
For `C[C@@H]1CN([C@H](C)CO)C(=O)c2cc(NC(=O)Nc3ccc(F)cc3)ccc2O[C@@H](C)CCCCO[C@H]1CN(C)Cc1ccc(Cl)c(Cl)c1`, the inhibition was 114% (active).
For `Cc1ccc(S(=O)(=O)Nc2ccc3c(c2)C(=O)N([C@H](C)CO)C[C@H](C)[C@H](CN(C)C(=O)Nc2ccc(F)cc2)OCCCC[C@H](C)O3)cc1`, the inhibition was 71.2% (inactive).
In the case of `CC(C)NC(=O)N1[C@H](C#N)[C@H](c2ccc(C#CC3CCCCC3)cc2)[C@H]1CO`, the inhibition is reported as 117% (active).
For `Cc1ccccc1-c1ccc([C@H]2[C@H]3CN(S(=O)(=O)c4ccc(F)cc4)CCCCN3[C@H]2CO)cc1`, the inhibition was 93.8% (inactive).
With `COc1cccc(S(=O)(=O)Nc2ccc3c(c2)[C@H]2C[C@H](CC(=O)NCc4ccc(Cl)cc4)O[C@H](CO)[C@H]2O3)c1` the inhibition was 2.49% (inactive).
In the case of `C[C@H]1CN([C@@H](C)CO)C(=O)c2cc(C#CC3CCCCC3)cnc2O[C@H]1CN(C)S(=O)(=O)c1ccccc1`, the inhibition is reported as 77% (inactive).
In the case of `C[C@@H]1CCCCO[C@H](CN(C)S(=O)(=O)c2ccc(F)cc2)[C@H](C)CN([C@@H](C)CO)C(=O)c2cc(NS(=O)(=O)c3ccccc3)ccc2O1`, the inhibition is reported as 47.8% (inactive).
